Assays:
[1] = biological target: T1, Quinolone resistance protein NorA (Staphylococcus aureus) (UniProt P0A0J7); test: Inhibition of NorA in fluoroquinolone-resistant Staphylococcus aureus 1199B assessed as potentiation of 4 ug/ml of ciprofloxacin MIC at 100 ug/ml after 24 hrs by microdilution method
T1 sequence (whole entry): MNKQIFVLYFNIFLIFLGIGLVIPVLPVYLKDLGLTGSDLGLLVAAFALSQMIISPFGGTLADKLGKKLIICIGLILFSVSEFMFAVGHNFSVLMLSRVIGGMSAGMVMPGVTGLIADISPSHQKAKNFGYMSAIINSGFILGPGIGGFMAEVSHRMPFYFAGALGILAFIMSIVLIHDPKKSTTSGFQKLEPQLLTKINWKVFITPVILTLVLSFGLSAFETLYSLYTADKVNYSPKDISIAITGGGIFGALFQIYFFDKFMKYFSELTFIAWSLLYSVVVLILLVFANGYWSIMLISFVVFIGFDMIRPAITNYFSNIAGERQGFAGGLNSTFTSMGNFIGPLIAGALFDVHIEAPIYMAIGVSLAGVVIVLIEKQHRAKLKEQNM
Method in brief: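 Combination with ciprofloxacin 4 μg/mL (MIC/4) against SA-1199B in MH broth microdilution, 10^6 CFU/mL, 24 h at 37 °C, read at 620 nm and visually. Compounds are first screened at 100 μg/mL; actives are 2-fold serially diluted. MMC4 is the lowest inhibitor concentration giving antibacterial activity with subinhibitory ciprofloxacin. Duplicates.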

Staphylococcus aureus [2] = test: Toxicity in Staphylococcus aureus ATCC 25923 at 100 ug/ml after 24 hrs by microdilution method; assay type: organism-based
Method in brief: (§1)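 Single-point screen at 100 μg/mL of compound alone in MH broth microdilution, 10^6 CFU/mL, 24 h at 37 °C. Growth is read at 620 nm and visually, giving percent growth inhibition. Compounds inhibiting more than 90% then go to MIC determination. Duplicates.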

Staphylococcus aureus [3] = test: Toxicity in fluoroquinolone-resistant Staphylococcus aureus 1199B expressing NorA at 100 ug/ml after 24 hrs by microdilution method; assay type: organism-based; method in brief: as §1
Staphylococcus aureus [4] = test: Toxicity in Staphylococcus aureus ATCC 25923 after 24 hrs by microdilution method; assay type: organism-based
Method in brief: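 Mueller–Hinton broth microdilution; inoculum from frozen culture grown 18 h at 37 °C, 10^6 CFU/mL per well. Compounds (10 mg/mL DMSO stock) in 2-fold serial dilutions, highest 128 mg/L, first screened at 100 μg/mL. MIC = complete growth inhibition after 24 h at 37 °C, read at 620 nm and visually; duplicate; ampicillin control.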

SMILES | Activity [1] | growth inhibition (GI) (Staphylococcus aureus [2]) | growth inhibition (GI) (Staphylococcus aureus [3]) | MIC (Staphylococcus aureus [4])
OB(O)c1ccc(Oc2cccnc2)nc1 | > 128 µg/mL | < 90% | < 90% | >= 64 ug ml-1
Cn1c(B2OC(C)(C)C(C)(C)O2)cnc1Cl | 128 µg/mL | < 90% | < 90% | >= 64 ug ml-1
CC(C)(O)C(C)(C)OB(OC(C)(C)C(C)(C)O)c1ccc(NCc2ccccc2)nc1 | 128 µg/mL | < 90% | < 90% | >= 64 ug ml-1
CC(C)(O)C(C)(C)OB(OC(C)(C)C(C)(C)O)c1ccc(F)nc1 | 128 µg/mL | < 90% | < 90% | >= 64 ug ml-1
CC(C)(O)C(C)(C)OB(OC(C)(C)C(C)(C)O)c1cncc(Br)c1 | > 128 µg/mL | < 90% | < 90% | >= 64 ug ml-1
N#Cc1ncccc1B(O)O | > 128 µg/mL | < 90% | < 90% | >= 64 ug ml-1
CC(C)(O)C(C)(C)OB(OC(C)(C)C(C)(C)O)c1ccnc(Cl)c1C#N | > 128 µg/mL | < 90% | < 90% | >= 64 ug ml-1
CC(C)(O)C(C)(C)OB(OC(C)(C)C(C)(C)O)c1ccc(Cl)nc1 | 128 µg/mL | < 90% | < 90% | >= 64 ug ml-1
CC1(C)OB(c2ccc3c(cnn3COCC[Si](C)(C)C)c2)OC1(C)C | 16 µg/mL | < 90% | < 90% | >= 64 ug ml-1
CC1(C)OB(c2cnc(-c3ccccc3)n2C(=O)c2ccccc2)OC1(C)C | 32 µg/mL | < 90% | < 90% | >= 64 ug ml-1
Cc1cc(B(OC(C)(C)C(C)(C)O)OC(C)(C)C(C)(C)O)ccn1 | > 128 µg/mL | < 90% | < 90% | >= 64 ug ml-1
CSc1ncccc1B(O)O | > 128 µg/mL | < 90% | < 90% | >= 64 ug ml-1
CC(C)(O)C(C)(C)OB(OC(C)(C)C(C)(C)O)c1ccnc(Cl)c1 | 128 µg/mL | < 90% | < 90% | >= 64 ug ml-1
OB(O)c1cc(Br)cnc1Cl | 32 µg/mL | < 90% | < 90% | >= 64 ug ml-1
OB(O)c1ccccc1F | 16 µg/mL | < 90% | < 90% | >= 64 ug ml-1
CC(C)(O)C(C)(C)OB(OC(C)(C)C(C)(C)O)c1ccc(OCc2ccccc2)nc1 | 64 µg/mL | < 90% | < 90% | >= 64 ug ml-1
CCOc1ncccc1B(O)O | > 128 µg/mL | < 90% | < 90% | >= 64 ug ml-1
Cc1cc(B(O)O)c(C)s1 | 16 µg/mL | < 90% | < 90% | >= 64 ug ml-1
CC(C)(O)C(C)(C)OB(OC(C)(C)C(C)(C)O)c1ccnc(F)c1Cl | 16 µg/mL | < 90% | < 90% | >= 64 ug ml-1
CC1(C)OB(c2cnn(C(=O)c3ccccc3)c2)OC1(C)C | 128 µg/mL | < 90% | < 90% | >= 64 ug ml-1
CC(C)(C)OC(=O)n1ncc2cc(B3OC(C)(C)C(C)(C)O3)ccc21 | > 128 µg/mL | < 90% | < 90% | >= 64 ug ml-1
CC(C)(O)C(C)(C)OB(OC(C)(C)C(C)(C)O)c1ccnc(Cl)c1Cl | 32 µg/mL | < 90% | < 90% | >= 64 ug ml-1
OB(O)c1cccnc1 | 32 µg/mL | < 90% | < 90% | >= 64 ug ml-1

SMILES | Activity [1] | growth inhibition (GI) (Staphylococcus aureus [2]) | growth inhibition (GI) (Staphylococcus aureus [3]) | MIC (Staphylococcus aureus [4])
CC(C)(O)C(C)(C)OB(OC(C)(C)C(C)(C)O)c1cccnc1F | > 128 µg/mL | < 90% | < 90% | >= 64 ug ml-1
Cc1cc(B(O)O)cnc1N1CCOCC1 | 64 µg/mL | < 90% | < 90% | >= 64 ug ml-1
CCOc1ccc(B(OC(C)(C)C(C)(C)O)OC(C)(C)C(C)(C)O)cn1 | 128 µg/mL | < 90% | < 90% | >= 64 ug ml-1
Cc1cc(B(OC(C)(C)C(C)(C)O)OC(C)(C)C(C)(C)O)cnc1N1CCOCC1 | 32 µg/mL | < 90% | < 90% | >= 64 ug ml-1
N#Cc1cnccc1B(O)O | > 128 µg/mL | < 90% | < 90% | >= 64 ug ml-1
CCc1ccc(B(OC(C)(C)C(C)(C)O)OC(C)(C)C(C)(C)O)cc1 | 32 µg/mL | < 90% | < 90% | >= 64 ug ml-1
Cc1cc(B(O)O)cnc1Br | 32 µg/mL | < 90% | < 90% | >= 64 ug ml-1
CC(C)(O)C(C)(C)OB(OC(C)(C)C(C)(C)O)c1ccncc1Br | > 128 µg/mL | < 90% | < 90% | >= 64 ug ml-1
CC(C)(O)C(C)(C)OB(OC(C)(C)C(C)(C)O)c1ccncc1F | > 128 µg/mL | < 90% | < 90% | >= 64 ug ml-1
OB(O)c1ccnc(F)c1 | > 128 µg/mL | < 90% | < 90% | >= 64 ug ml-1
OB(O)c1ccc(F)nc1 | 32 µg/mL | < 90% | < 90% | >= 64 ug ml-1
Cc1cc(B(OC(C)(C)C(C)(C)O)OC(C)(C)C(C)(C)O)cnc1Cl | 32 µg/mL | < 90% | < 90% | >= 64 ug ml-1
OB(O)c1ccnc(Cl)c1 | > 128 µg/mL | < 90% | < 90% | >= 64 ug ml-1
CC(C)(O)C(C)(C)OB(OC(C)(C)C(C)(C)O)c1ccncc1Cl | > 128 µg/mL | < 90% | < 90% | >= 64 ug ml-1
OB(O)c1cccnc1Br | > 128 µg/mL | < 90% | < 90% | >= 64 ug ml-1
CSc1ccc(B(OC(C)(C)C(C)(C)O)OC(C)(C)C(C)(C)O)cn1 | > 128 µg/mL | < 90% | < 90% | >= 64 ug ml-1
CC(C)(O)C(C)(C)OB(OC(C)(C)C(C)(C)O)c1cc(Br)cnc1Cl | 128 µg/mL | < 90% | < 90% | >= 64 ug ml-1
COc1nccc(B(O)O)c1Cl | 32 µg/mL | < 90% | < 90% | >= 64 ug ml-1
F[B-](F)(F)c1cccnc1.[K+] | > 128 µg/mL | < 90% | < 90% | >= 64 ug ml-1
OB(O)c1cncc(Oc2cncc(Cl)c2)c1 | 16 µg/mL | < 90% | < 90% | >= 64 ug ml-1
CC(C)(O)C(C)(C)OB(OC(C)(C)C(C)(C)O)c1cc(Cl)ncc1Cl | 32 µg/mL | < 90% | < 90% | >= 64 ug ml-1
COc1ncccc1B(OC(C)(C)C(C)(C)O)OC(C)(C)C(C)(C)O | > 128 µg/mL | < 90% | < 90% | >= 64 ug ml-1
COC(=O)[C@H]1[C@H]2C[C@@H]3c4[nH]c5cc(OC)ccc5c4CCN3C[C@H]2C[C@@H](OC(=O)c2cc(OC)c(OC)c(OC)c2)[C@@H]1OC [RESERPINE] | 4 µg/mL |  |  | >= 64 ug ml-1
